The values below come from ChEMBL document CHEMBL4808167, “Design, Synthesis, and Evaluation of Small Molecule Gαq/11 Protein Inhibitors for the Treatment of Uveal Melanoma” (J Med Chem, 2021).

Active and inactive are the calls of the source. No cut-off for these calls is given here.

One data set relates to MP41. Kind of data set: Inhibition of colony formation in human MP41 cells at 5 to 15 uM after 9 days by crystal violet staining based light microscopic analysis. In kind it is functional, cell-based. The settings on record: dose 5-15 µM, time 9.0 day. Summed up: (§1)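 Cells seeded 4 × 10³/well, incubated overnight at 37 °C, 5% CO₂, then exposed to compound for 9 days until colonies visible, medium and inhibitor replaced every 3 days. Fixed in 4% paraformaldehyde 15 min, crystal violet-stained 30 min, colonies counted. Repeated twice.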

A short description of data set [1]: MRT(0 to t) in ICR mouse at 10 mg/kg, iv measured upto 24 hrs by LC-MS/MS analysis. In kind it is ADME, organism-based. The settings on record: in vivo. Summed up: (§2)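 Single-dose PK in male ICR mice (n = 6): 10 mg/kg iv or 30 mg/kg po, vehicle 5% DMSO/95% saline. Blood (30 μL) by catheter at 0, 5, 15, 30 min and 1, 2, 4, 6, 8, 24 h; plasma by centrifugation, stored −80 °C, measured by LC–MS/MS. Parameters from noncompartmental analysis, mean SD.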

The subject of data set [2] is 921. Kind of data set: Inhibition of colony formation in human 921 cells at 1 to 5 uM after 9 days by crystal violet staining based light microscopic analysis. In kind it is functional, cell-based. The settings on record: dose 1-5 µM, time 9.0 day. Summed up: as §1
Data set [3] deals with 921. Kind of data set: Antiproliferative activity against human 92.1 cells assessed as inhibition of cell growth at 5 to 15 uM by CCK8 assay. In kind it is functional, cell-based. The settings on record: dose 5-15 µM, time 24-96 hrs, TDE = time-dependent effect.
A short description of data set [4]: Induction of apoptosis in human MP41 cells assessed as necrotic cells at 30 uM after 48 hrs by Annexin-V-FITC/propidium iodide staining based flow cytometry (reference value: 0.11%). The class given is functional. For orientation: A flow cytometer gives signals particle by particle.
The nature of data set [5]: Clearance in ICR mouse at 10 mg/kg, iv measured upto 24 hrs by LC-MS/MS analysis. In kind it is ADME, organism-based. The settings on record: in vivo. The method, boiled down: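 Single dose in male ICR mice, 10 mg/kg iv or 30 mg/kg po, dissolved in 5% DMSO/95% saline. Blood drawn by catheter at 0, 5, 15, 30 min and 1, 2, 4, 6, 8, 24 h. Plasma spun 6800g 6 min at 2−8 °C, stored −80 °C, quantified by LC−MS/MS. Noncompartmental parameters, mean ± SD, n = 6.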

The nature of data set [6]: Toxicity in nude BALB/c mouse xenografted with human MP41 cells assessed as effect on body weight at 10 to 30 mg/kg, ip administered once daily for 21 days and measured every 3 days. The class given is organism-based. The settings on record: in vivo, 504 h, dose 10-30 mg/kg, time 21 day. The method, boiled down:
(§3)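 Nude BALB/c mice bearing serially passaged MP41 tumour slices (tertiary recipients, n = 8/group, randomized) dosed ip daily for 21 days at 10 or 30 mg/kg/d or vehicle. Body weight monitored every 3 days. Tissues collected at sacrifice, fixed in 4% paraformaldehyde 24 h, paraffin-embedded, H&E stained, viewed at ×100.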
On the technique in general: In xenograft studies the graft and the host belong to different species.

Data set [7] is described as follows: Induction of apoptosis in human MP41 cells assessed as late apoptotic cells at 15 uM after 48 hrs by Annexin-V-FITC/propidium iodide staining based flow cytometry (reference value: 3.28%). The class given is functional.
Data set [8] can be described thus: Antitumor activity against human MP41 cells xenografted in nude BALB/c mouse assessed as tumor growth inhibition at 10 mg/kg, ip administered for once daily for 21 days and measured every 3 days. In kind it is functional. The settings on record: 504 h, time 21 day, read-out: TGI. Summed up: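 MP41 tumours were passaged subcutaneously mouse-to-mouse in nude BALB/c mice (6−8 weeks, 20−25 g). Tertiary recipients randomized, n = 8/group, given 10 or 30 (mg/kg)/d ip or vehicle for 21 days. Tumour size (V = A × B² × π/6, caliper) and body weight taken every 3 days; tumours excised and weighed on day 22. TGI computed versus the vehicle group.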

The nature of data set [9]: Induction of apoptosis in human 921 cells assessed as necrotic cells at 5 uM after 48 hrs by Annexin-V-FITC/propidium iodide staining based flow cytometry (reference value: 0.26%). In kind it is functional.
Data set [10] has as its system 921. Kind of data set: Antiproliferative activity against human 92.1 cells assessed as inhibition of cell growth at 10 to 15 uM after 72 hrs by CKK8 assay. The class given is functional, cell-based. The settings on record: dose 10-15 µM.
In data set [11] the target is GNAQ/GNA11 (Homo sapiens) (UniProt P50148+P29992). Kind of data set: Inhibition of Galphaq/11 (unknown origin) expressed in HEK293 cells cotransfected with AT1R assessed as inhibition of Ang-II induced calcium release at 100 uM preincubated for 30 mins followed by Ang-II addition by Fluo-4AM dye based fluorescence assay. In kind it is cell-based. Summed up: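 HEK293 cells transfected with AT₁R, washed in HBSS with 0.1% BSA and loaded with Fluo-4 AM for 1 h at 37 °C. Washed, then pretreated with compound at 100 μM for 30 min. AngII at varying concentrations added 20 s into the fluorescence recording. Mean ± SD, n = 3.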

A short description of data set [12]: Toxicity in nude BALB/c mouse xenografted with human MP41 cells assessed as morphological changes in lung tissue at 10 to 30 mg/kg, ip administered once daily for 21 days and measured every 3 days by HE staining based assay. The settings on record: in vivo, 504 h, dose 10-30 mg/kg, time 21 day. The class given is organism-based. Summed up:
as §3

A short description of data set [13]: Induction of apoptosis in human MP41 cells assessed as viable cells at 15 uM after 48 hrs by Annexin-V-FITC/propidium iodide staining based flow cytometry (reference value: 93.6%). In kind it is functional. The settings on record: read-out: Activity.
Data set [14] in a line: Induction of apoptosis in human MP41 cells assessed as necrotic cells at 15 uM after 48 hrs by Annexin-V-FITC/propidium iodide staining based flow cytometry (reference value: 0.11%). In kind it is functional.
Data set [15] in a line: Toxicity in nude BALB/c mouse xenografted with human MP41 cells assessed as morphological changes in liver tissue at 10 to 30 mg/kg, ip administered once daily for 21 days and measured every 3 days by HE staining based assay. The settings on record: in vivo, 504 h, dose 10-30 mg/kg, time 21 day. In kind it is organism-based. The method, boiled down: as §3
Data set [16] is described as follows: Tmax in ICR mouse at 10 mg/kg, iv measured upto 24 hrs by LC-MS/MS analysis. In kind it is ADME, organism-based. The settings on record: in vivo. Summed up:
as §2

`CC[C@@H](C)[C@H](N)C(=O)N1CCn2cc(-c3ccccc3)nc2[C@@H]1CC1CCCCC1`: the inhibition result in the data set with MP41 and with 921 [2] was “Active” throughout. For the same molecule, the MRT last (as a rule, the average time that molecules of a dose stay in the body) at 24 h in data set [1] is 55.8 min. Further, the Activity result in the data set on 921 [3] was “Tde”; in data set [4] it was 0.27%; in data set [6], “Non-Toxic”; in data set [7] it was 4.42%; in data set [9] it was 0.43%; in [12], “Non-Toxic”. The Activity in [14] is 0.09%; in data set [15], “Non-Toxic”. Besides, the clearance – broadly, the rate of elimination divided by the concentration – in [5] amounted to 77.9 mL/min/kg. In addition, the inhibition in vivo at 10 mg/kg in [8] is 65.4%. The outcome (in the data set on 921 [10]; in data set [11]) was Active. The viability at 15 µM in data set [13] is 90.2%. Besides, the time to peak (Tmax) (in general, the time at which the peak concentration occurs) in [16] was found to be 4.8 min.
